From ChEMBL document CHEMBL1155420, “Synthesis, antibacterial and antifungal activities of some carbazole derivatives” (2010)
Converted amounts (≈) assume the structure as drawn.

Assays:
Assay type in all cases: functional
[1] = test system: Staphylococcus aureus; assay: Antibacterial activity against Staphylococcus aureus ATCC 29213 after 24 hrs by two fold serial dilution method; conditions: ATCC 29213, 24 h
In short: (§1)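 MICs determined by modified microbroth twofold dilution per NCCLS. Compounds were tested at 512, 256, 128, 64, 32, 16, 8, 4, 2, 1 and 0.5 µg/mL. Dilutions were inoculated and incubated at 37 °C for 24 h. A DMSO solvent control in test medium was run at the same dilutions.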

[2] = test system: Staphylococcus aureus; assay: Antibacterial activity against Methicillin-Resistant Staphylococcus aureus subsp. aureus N315 after 24 hrs by two fold serial dilution method; conditions: N315, 24 h
In short: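 Modified microbroth dilution following National Committee for Clinical Laboratory Standards methods. Twofold serial dilutions were set at 512, 256, 128, 64, 32, 16, 8, 4, 2, 1 and 0.5. Dilutions were inoculated with strain N315 and incubated at 37 °C for 24 h. A solvent control used medium with DMSO at the same dilutions. Read-out was the MIC.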

[3] = test system: Bacillus subtilis; assay: Antibacterial activity against Bacillus subtilis ATCC 21216 after 24 hrs by two fold serial dilution method; conditions: ATCC 21216, 24 h; in short: as §1
[4] = test system: Escherichia coli; assay: Antibacterial activity against Escherichia coli ATCC 25922 after 24 hrs by two fold serial dilution method; conditions: ATCC 25922, 24 h; in short: as §1
[5] = test system: Pseudomonas aeruginosa; assay: Antibacterial activity against Pseudomonas aeruginosa ATCC 27853 after 24 hrs by two fold serial dilution method; conditions: ATCC 27853, 24 h; in short: as §1
[6] = test system: Proteus vulgaris; assay: Antibacterial activity against Proteus vulgaris ATCC 49027 after 24 hrs by two fold serial dilution method; conditions: ATCC 49027, 24 h; in short: as §1
[7] = test system: Candida albicans; assay: Antifungal activity against Candida albicans ATCC 76615 after 24 hrs by two fold serial dilution method; conditions: ATCC 76615, 24 h
In short: (§2)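 Modified NCCLS microbroth dilution, with eleven compound concentrations from 0.5 to 512 µg/mL. Dilutions were inoculated and incubated at 35 °C for 24 h. MIC50 was taken as the first well showing about 50% growth reduction versus the drug-free well.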

[8] = test system: Aspergillus fumigatus; assay: Antifungal activity against Aspergillus fumigatus ATCC 96918 after 24 hrs by two fold serial dilution method; conditions: ATCC 96918, 24 h; in short: as §2

Row | SMILES | MIC50 [1] | MIC50 [2] | MIC50 [3] | MIC50 [4] | MIC50 [5] | MIC50 [6] | MIC50 [7] | MIC50 [8]
1 | c1ccc2c(c1)c1ccccc1n2Cc1ccc(Cn2cncn2)cc1 | 256 µg/mL (≈ 756 µM) | > 512 µg/mL | > 512 µg/mL | 32 µg/mL (≈ 94.6 µM) | > 512 µg/mL | > 512 µg/mL | 4 µg/mL (≈ 11.8 µM) | > 512 µg/mL
2 | c1ccc2c(c1)c1ccccc1n2CCCCCCn1c2ccccc2c2ccccc21 | 128 µg/mL (≈ 307 µM) | > 512 µg/mL | > 512 µg/mL | > 512 µg/mL | > 512 µg/mL | > 512 µg/mL | > 512 µg/mL | 256 µg/mL (≈ 615 µM)
3 | BrCCCCCCn1c2ccccc2c2ccccc21 | 128 µg/mL (≈ 388 µM) | > 512 µg/mL | > 512 µg/mL | > 512 µg/mL | > 512 µg/mL | > 512 µg/mL | > 512 µg/mL | 512 µg/mL (≈ 1550 µM)
4 | OC(Cn1cncn1)(Cn1cncn1)c1ccc(F)cc1F [FLUCONAZOLE] | – | – | – | – | – | – | 0.5 µg/mL (≈ 1.63 µM) | 512 µg/mL (≈ 1670 µM)
5 | c1ccc2c(c1)c1ccccc1n2CCCCn1c2ccccc2c2ccccc21 | > 512 µg/mL | > 512 µg/mL | > 512 µg/mL | > 512 µg/mL | > 512 µg/mL | 64 µg/mL (≈ 165 µM) | > 512 µg/mL | > 512 µg/mL
6 | Clc1ccc(C[n+]2cnn(Cc3ccc(Cn4c5ccccc5c5ccccc54)cc3)c2)c(Cl)c1.[Cl-] | 2 µg/mL | 8 µg/mL | 2 µg/mL | 2 µg/mL | 4 µg/mL | 8 µg/mL | 32 µg/mL | 64 µg/mL
7 | c1ccc2c(c1)c1ccccc1n2CCCCn1ccnc1 | 2 µg/mL (≈ 6.91 µM) | 4 µg/mL (≈ 13.8 µM) | 4 µg/mL (≈ 13.8 µM) | 8 µg/mL (≈ 27.6 µM) | 1 µg/mL (≈ 3.46 µM) | 1 µg/mL (≈ 3.46 µM) | 16 µg/mL (≈ 55.3 µM) | 64 µg/mL (≈ 221 µM)
8 | O=C(N[C@H](CO)[C@H](O)c1ccc([N+](=O)[O-])cc1)C(Cl)Cl [CHLORAMPHENICOL] | 64 µg/mL (≈ 198 µM) | 8 µg/mL (≈ 24.8 µM) | > 512 µg/mL | 64 µg/mL (≈ 198 µM) | > 512 µg/mL | 16 µg/mL (≈ 49.5 µM) | – | –
9 | c1ccc2c(c1)c1ccccc1n2CCCCCCn1ccnc1 | 8 µg/mL (≈ 25.2 µM) | 8 µg/mL (≈ 25.2 µM) | 8 µg/mL (≈ 25.2 µM) | 4 µg/mL (≈ 12.6 µM) | 1 µg/mL (≈ 3.15 µM) | 1 µg/mL (≈ 3.15 µM) | 16 µg/mL (≈ 50.4 µM) | 128 µg/mL (≈ 403 µM)
10 | c1ccc2c(c1)c1ccccc1n2Cc1ccc(Cn2ccnc2)cc1 | 1 µg/mL (≈ 2.96 µM) | 8 µg/mL (≈ 23.7 µM) | 4 µg/mL (≈ 11.9 µM) | 8 µg/mL (≈ 23.7 µM) | 1 µg/mL (≈ 2.96 µM) | 4 µg/mL (≈ 11.9 µM) | 16 µg/mL (≈ 47.4 µM) | > 512 µg/mL
11 | c1ccc2c(c1)c1ccccc1n2CCCCn1cncn1 | 256 µg/mL (≈ 882 µM) | > 512 µg/mL | > 512 µg/mL | 32 µg/mL (≈ 110 µM) | 128 µg/mL (≈ 441 µM) | > 512 µg/mL | 2 µg/mL (≈ 6.89 µM) | > 512 µg/mL
12 | BrCc1ccc(Cn2c3ccccc3c3ccccc32)cc1 | 128 µg/mL (≈ 365 µM) | > 512 µg/mL | 256 µg/mL (≈ 731 µM) | 256 µg/mL (≈ 731 µM) | 256 µg/mL (≈ 731 µM) | 512 µg/mL (≈ 1460 µM) | > 512 µg/mL | > 512 µg/mL
13 | c1ccc2c(c1)c1ccccc1n2Cc1ccc(Cn2c3ccccc3c3ccccc32)cc1 | 256 µg/mL (≈ 586 µM) | > 512 µg/mL | > 512 µg/mL | > 512 µg/mL | > 512 µg/mL | > 512 µg/mL | > 512 µg/mL | > 512 µg/mL
14 | c1ccc2c(c1)c1ccccc1n2CCCCCCn1cncn1 | 32 µg/mL (≈ 100 µM) | 64 µg/mL (≈ 201 µM) | > 512 µg/mL | 16 µg/mL (≈ 50.2 µM) | 32 µg/mL (≈ 100 µM) | > 512 µg/mL | 2 µg/mL (≈ 6.28 µM) | > 512 µg/mL
15 | CCn1cc(C(=O)O)c(=O)c2cc(F)c(N3CCNCC3)cc21 [NORFLOXACIN] | 8 µg/mL (≈ 25.1 µM) | 1 µg/mL (≈ 3.13 µM) | 1 µg/mL (≈ 3.13 µM) | 0.5 µg/mL (≈ 1.57 µM) | 2 µg/mL (≈ 6.26 µM) | 1 µg/mL (≈ 3.13 µM) | – | –
16 | BrCCCCn1c2ccccc2c2ccccc21 | 256 µg/mL (≈ 847 µM) | > 512 µg/mL | > 512 µg/mL | > 512 µg/mL | 128 µg/mL (≈ 424 µM) | > 512 µg/mL | 512 µg/mL (≈ 1690 µM) | > 512 µg/mL
